RAM inhibit = inhibitors of the yeast RAM network. inhibition, % at 50 µM. hit rate 1.8% among 190,000. AID 868. S. cerevisiae dse1pr::URA3 reporter, 5-FOA growth OD615, 2 d; analog-sensitive cbk1-as2 kinase mutant strain;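 active = inhibition above a set limit, 3 SD over mean compound inhibition, cut at about 8.4% in these data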;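 note: 0% = DMSO-only wells with no growth and 100% = 10 µM 1-NA-PP1 full growth; inhibition rescues growth on 5-FOA so higher OD means more RAM inhibition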
Insulin prom inh = TRM-6 insulin promoter activity inhibition. TRM-6 cells, insulin promoter-eGFP reporter, imaging; reporter expression induced with tamoxifen. inhibition, % at 2 µM. hit rate 0.9% among 130,000. AID 1273;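 active = inhibition above the mean plus 3 SD, with well images judged a real hit on visual review, cut at about 60% in these data, passing the limit was not always enough; inconclusive = inhibition over the cutoff but images rejected on review; inactive = inhibition not above the cutoff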
Ins promoter up = MIN6 insulin promoter up-regulation | MIN6 insulin promoter-GFP reporter, high-content imaging; hits give high values | z-score at 5 µM | hit rate 0.3% among 190,000 | AID 1625;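 active = z-score above 3 at 5 µM with at least 500 cells counted in the well; inconclusive = wells under 500 cells, flagged as cytotoxic or low count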
Yeast growth inh = reduces growth of yeast BB579 in restrictive medium | S. cerevisiae BB579 growth, OD615, 48 h | inhibition, % at 10 µM | hit rate 0.51% among 140,000 | AID 804;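 active = inhibition above a set limit, 3 SD over the mean compound inhibition, cut at about 44% in these data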
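Assay system – yeast BB579 (DeaD) · Dosing – single compound dose of 10 µM, 0.25% DMSO final · Detection – OD615 turbidity measurement · Buffer or medium – CSMM-D restrictive synthetic medium containing dextrose (glucose) · Benchmarks – positive control amphotericin B 10 µg/mL · Incubation – 48 h exposure, 30 °C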
Yeast lifespan up = yeast lifespan extension. AID 775. inhibition of the nicotinamide effect, % at 10 µM. hit rate 0.68% among 130,000. S. cerevisiae growth with nicotinamide, OD615; deaD strain in restrictive glucose medium;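 active = inhibition above a set limit, placed 3 SD over the median of all compounds, cut at about 26% in these data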;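 note: 0% = nicotinamide-treated wells and 100% = cells grown without nicotinamide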
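Test system – modified budding yeast, DeaD strain · Compound – single dose 10 µM compound, 0.25% DMSO · Times – culture preincubation 4 h, compound exposure 48 h, both 30 °C · Detection – optical density (absorbance) at 615 nm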
RAM 5-FOA = RAM network inhibitors in efflux-deficient yeast; shares compounds with RAM inhibit; S. cerevisiae efflux-deficient reporter strain, 5-FOA growth OD615, 2 days; max inhibition, %; 1,200 tested, under 10 active; AID 1305; call rule not given here;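 note: plate controls were vehicle for no effect and reference inhibitor for full effect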
* marks the source's active call; other numbers are inactive results; ? = inconclusive; nt = no result shown. An excerpt weighted towards active compounds, which were near 3% of everything screened.

SMILES	RAM inhibit	Insulin prom inh	Ins promoter up	Yeast growth inh	Yeast lifespan up	RAM 5-FOA
CCCCCCOC1(c2ccccc2)OC(=O)c2ccccc21 (stereo not given)	1	nt	-0.18	-24	-3	nt
Cc1cccc(C)c1OCC(O)Cn1c2ccccc2c2ccccc21 (stereo not given)	15*	nt	0.31	-34	-5	7
COc1cccc(CNC(=O)CNC(=S)N(Cc2ccccc2)Cc2ccccc2F)c1	12*	4	-0.75	nt	nt	2
Cc1ccc(C)c(N2CCN(C(=O)C34CC5CC(C3)CC(n3nnc(C)n3)(C5)C4)CC2)c1	nt	nt	-0.82	nt	nt	nt
Cc1ccc(S(=O)(=O)N2CCC(=O)N(C(COCc3ccc(Cl)c(Cl)c3)Cc3ccccc3)CC2)cc1 (stereo not given)	12*	-81	-1.4	-37	7	3
Cc1ccc(/C=C2/Sc3ccccc3N(CC(=O)NCCCOC(C)C)C2=O)cc1	13*	-50	-0.28	-40	3	4
COc1cc(CNn2c(C)n[nH]c2=S)cc(Cl)c1OCc1ccc(F)cc1	12*	-30	nt	-46	5	1
CC(CO)Nc1nc(SCc2ccccc2)nc2sc3c(c12)CCC3 (stereo not given)	1	6	0.41	-32	-30	nt
CCCn1c(SCC(=O)N2CCCC(C)C2)nnc1-c1cccnc1 (stereo not given)	1	-10	-0.56	nt	nt	nt
CC(=O)NC(c1ccc(C)cc1)c1cc([N+](=O)[O-])c2cccnc2c1O (stereo not given)	2	nt	0.17	nt	nt	nt
O=C(Nc1ccccc1-c1nnc(SCc2ccccc2)o1)c1ccccc1	19*	-46	nt	-22	7	4
COc1cccc(N/C(SCc2cccc([N+](=O)[O-])c2)=C(/C#N)C(=O)NCc2cccs2)c1	17*	-31	0.38	-10	9	4
COc1cccc(-c2nnc(SCC(=O)Nc3ccc(OC)c(OC)c3)n2N)c1	12*	nt	0.04	-22	-7	3
COc1ccc(CC(=O)NC(=S)Nc2ccc(S(N)(=O)=O)cc2)cc1	1	50	nt	-28	2	nt
O=C(O)CC(NNC(=O)c1ccccc1)C(=O)Nc1ccc([N+](=O)[O-])cc1 (stereo not given)	nt	nt	1.2	nt	nt	nt
Cc1cc(C)nc(NS(=O)(=O)c2ccc(N3C(=O)C4C5C=CC(C5)C4C3=O)cc2)n1 (stereo not given)	0	nt	-0.01	-33	2	nt
COc1ccc(Cc2nc(-c3ccc(-n4cccc4)cc3)no2)cc1OC	12*	nt	0.18	-8	-2	5
CN(C)S(=O)(=O)N1CCC(c2ccc(F)cc2)C(COc2ccc3c(c2)OCO3)C1 (stereo not given)	17*	-121	-0.37	-6	1	4
N#Cc1c(C(F)(F)F)cc(C2CC2)nc1N1CCCC1	14*	-76	0.11	-18	-4	2
OCC(O)C(O)C(O)C(O)c1nc2ccccc2[nH]1 (stereo not given)	3	nt	0.53	nt	nt	nt
CCOC(=O)N1CCN(C(=O)CSc2ccc3nnc(CCNC(=O)c4ccccc4)n3n2)CC1	1	nt	-0.93	nt	nt	nt
COc1cccc(C(=O)NN2C(=O)C3C4C=CC(O4)C3C2=O)c1 (stereo not given)	-1	-20	0.78	-38	-20	nt
CCOc1ccccc1NC(=S)N(Cc1cc2ccc(C)cc2[nH]c1=O)CC1CCCN1CC (stereo not given)	0	-59	-0.1	-11	0	nt
Cc1ccc(NC(=S)NCC2CCN(C(C)c3ccccc3)C2)cc1C (stereo not given)	0	nt	-0.33	nt	nt	nt
Cc1ccc(S(=O)(=O)N(CCC(=O)Nc2ccc(OC(F)(F)F)cc2)c2ccccc2)cc1	16*	19	0.01	14	-2	2
SMILES	RAM inhibit	Insulin prom inh	Ins promoter up	Yeast growth inh	Yeast lifespan up	RAM 5-FOA
CCCOc1ccc(/C=N/Nc2ccccc2[N+](=O)[O-])c(OCCC)c1	16*	84*	0.8	-20	0	6
COC(=O)c1c(CSc2ccc(C)c(C)c2)noc1C(=O)NCc1ccc(OC)cc1	12*	-9	-0.23	-37	1	2
CCCn1c2c(c(O)c(C(=O)Nc3ccccc3)c1=O)CCCC2	12*	nt	-0.98	-11	-9	7
COC(=O)c1ccc(Cl)cc1NC(=O)/C=C/c1ccc(C)o1	13*	4	2.1	-32	3	4
CCN(CC)CCNC(=O)c1ccc(N2CCCCC2)c(NS(=O)(=O)c2ccc(C)cc2)c1	0	57	0.42	-37	-9	nt
Cc1[nH][nH]c(=O)c1C(c1ccc(-c2ccc(Cl)cc2Cl)o1)c1c(C)[nH][nH]c1=O	0	20	-0.2	-81	-15	nt
CCOC(=O)c1cc(-c2ccc(Cl)cc2)nc2c1c(=O)[nH]c(=O)n2CCOC	3	11	-2.2	nt	nt	nt
COc1ccccc1NS(=O)(=O)c1ccc(O)c(C(=O)OCC(=O)N2c3ccccc3CC2C)c1 (stereo not given)	5	nt	0.91	nt	nt	nt
Cc1ccc(N2C(=O)C3CCC(C)(C2=O)C3(C)C)cc1 (stereo not given)	nt	nt	-0.01	nt	nt	nt
COc1ccccc1-n1c(=O)c2c3c(sc2n2c(=S)[nH]nc12)CCC3	2	61	nt	nt	nt	nt
C=CCN(CC=C)S(=O)(=O)c1ccc(NC(=S)NC(=O)Cc2ccc(OC)cc2)cc1	19*	nt	-1.4	-44	-8	4
CCOc1nc(NC(=O)NS(=O)(=O)c2cccc(Cl)c2)nc(-c2ccccc2)n1	0	59	-0.22	-4	-5	nt
CCCCCCCN1N=C(C)C(C(=O)c2ccccc2)C1=O (stereo not given)	-2	-17	-0.11	26	-27	nt
N#Cc1cc(-c2ccc(Cl)cc2)cnc1Sc1ccc(F)cc1	12*	nt	nt	-53	-2	2
CCOc1ccccc1CNn1nnnc1N	1	44	nt	-7	nt	nt
CCOC(=O)c1ccc(COC(=O)c2ccc3c(c2)-c2ccccc2C3=O)cc1	12*	3	-0.09	-4	-1	5
CNS(=O)(=O)c1cccc(C(=O)OCc2csc(-c3ccccc3)n2)c1	16*	-38	0.25	0	4	1
Cc1c(CNC(=O)c2c([N+](=O)[O-])cnn2C)cnn1C	3	nt	0.82	nt	nt	nt
Cc1ccc(OC(=O)c2sc3ncn(C)c(=O)c3c2C)cc1	4	-14	0.13	nt	nt	nt
N#C/C(=C\c1c[nH]c2ccccc12)C(=O)Nc1ncc(Cc2ccc(Cl)cc2Cl)s1	14*	nt	-0.84	-44	3	3
N#CC(=C1CCCC1)c1nc(-c2ccccc2)cs1	3	-3	0.28	-9	-17	nt
COc1ccc(-c2cc(OC)c3ccccc3n2)cc1	0	31	0.18	-37	-6	nt
CCCNC(=O)CS(=O)Cc1nc(-c2ccccc2C)oc1C (stereo not given)	1	nt	0.12	1	-7	nt
CCCC(CCC)=NNc1ccc(S(=O)(=O)Nc2ccccc2OC)cc1[N+](=O)[O-]	16*	31	-0.66	-49	14	2
c1cnc(N2CCN(c3cnccn3)CC2)nc1	0	nt	-0.35	nt	nt	nt
Cc1ccc(C(C)C)c(OCC(=O)OCc2c(C)noc2C)c1	23*	nt	-0.25	-14	-3	1

Screening data from PubChem BioAssay.
